Rows were chosen to be rich in hits. Some 3.4% of all compounds tested hit in one or more screens of this group.
LANA-H2B inh: blocks KSHV LANA binding to histone H2A/H2B; Q9QR71; cell-free LANA-H2A/H2B peptide, fluorescence polarization; inhibition, % (test concentration not listed); hit rate 0.6% among 320,000; AID 2629; in the data active = inhibition mostly above about 10%, no sharp cut-off; inactive = mostly below about 6.7%
Target sequence (Q9QR71 whole entry, looked up): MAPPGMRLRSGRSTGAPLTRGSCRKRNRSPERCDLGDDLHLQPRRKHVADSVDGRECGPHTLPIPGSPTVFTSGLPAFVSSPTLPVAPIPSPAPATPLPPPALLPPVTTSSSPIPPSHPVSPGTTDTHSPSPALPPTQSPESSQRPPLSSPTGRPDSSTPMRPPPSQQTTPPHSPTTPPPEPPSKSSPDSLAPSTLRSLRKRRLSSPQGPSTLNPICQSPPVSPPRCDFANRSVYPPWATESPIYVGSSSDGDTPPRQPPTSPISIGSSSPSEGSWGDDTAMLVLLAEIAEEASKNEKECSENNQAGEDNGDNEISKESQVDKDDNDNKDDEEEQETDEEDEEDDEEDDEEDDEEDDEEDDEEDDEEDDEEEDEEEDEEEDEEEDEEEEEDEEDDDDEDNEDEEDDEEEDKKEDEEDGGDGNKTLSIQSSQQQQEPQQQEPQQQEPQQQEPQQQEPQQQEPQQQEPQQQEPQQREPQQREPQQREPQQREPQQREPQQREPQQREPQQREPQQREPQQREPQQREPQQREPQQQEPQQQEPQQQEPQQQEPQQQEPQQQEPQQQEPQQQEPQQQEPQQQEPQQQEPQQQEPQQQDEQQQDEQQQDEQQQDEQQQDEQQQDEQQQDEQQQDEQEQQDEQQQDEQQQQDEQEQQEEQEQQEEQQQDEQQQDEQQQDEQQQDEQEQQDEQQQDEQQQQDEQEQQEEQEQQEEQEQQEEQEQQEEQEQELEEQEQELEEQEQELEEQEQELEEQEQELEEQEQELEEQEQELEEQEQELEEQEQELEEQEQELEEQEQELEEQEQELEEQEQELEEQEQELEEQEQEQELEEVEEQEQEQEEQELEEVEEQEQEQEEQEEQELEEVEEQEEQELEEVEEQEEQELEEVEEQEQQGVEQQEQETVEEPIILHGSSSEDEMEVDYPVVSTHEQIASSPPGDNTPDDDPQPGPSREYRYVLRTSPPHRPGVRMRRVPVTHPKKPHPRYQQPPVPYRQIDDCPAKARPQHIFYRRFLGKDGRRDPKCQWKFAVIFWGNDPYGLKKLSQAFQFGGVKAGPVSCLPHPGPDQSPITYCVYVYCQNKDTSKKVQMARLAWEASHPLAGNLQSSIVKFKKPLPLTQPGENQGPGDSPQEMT
TAAR1 agonist: human TAAR1 agonism | CHO RD-HGA16 TAAR1, Fluo-8 calcium fluorescence; vehicle wells 0%, saturating PEA agonist 100% | activation, % at 3 µM | hit rate 0.99% among 360,000;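 active = activation above the mean activation of all test compounds in the run plus 3 SD, cut at about 38% in these data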
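Assay system – CHO-derived RD-HGA16 cells with stable Gα16 and human TAAR1 · Compound dosing – one-point dosing at 3 µM (nominal) · Incubation – 17-24 h seeding, 75 min 37 °C dye, 30 min RT · Measured by – kinetic Fluo-8 calcium fluorescence · Control set – DMSO vehicle as 0%, PEA at EC100 as 100% · Repeats – single well for each compound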
GPR7 antag: blocks human GPR7 receptor signaling | P48145 | GPR7-expressing cells, fluorescence antagonist assay | inhibition, % at 4.4 µM | hit rate 1.1% among 290,000 | AID 1861; in the data active = inhibition above about 16%, passing the limit was not always enough;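 note: cells stimulated with the agonist NPW; 0% = agonist with vehicle and 100% = vehicle without agonist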
TRPML3 ag: activates the human TRPML3 channel | AID 1448 | Q8TDD5 | HEK293 TRPML3-YFP, Fluo-8 calcium fluorescence; 100% = the carbachol control signal | hit rate 0.29% among 220,000 | activation, % at 3 µM;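 active = activation above its plate's cutoff, the mean activation of the plate's test wells plus 3 SD, cut at about 12% in these data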;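 note: 0% = DMSO only wells and 100% = carbachol wells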
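Material: HEK293 cells stably carrying human TRPML3-YFP; compound dosing: single dose, 3 µM final nominal compound, 0.3% DMSO final; incubation: 1-h 37 °C dye load, 5-s basal, 120-s post-compound reads; technique: Fluo-8 intracellular calcium fluorescence, excitation 470-495 nm, emission 515-575 nm; read-out basis: percent activation from peak-to-basal fluorescence ratio, scaled between DMSO and carbachol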
TRPN1 ag: activates the zebrafish TRPN1 channel. HEK293 zebrafish TRPN1-YFP, Fluo-8 calcium fluorescence; 100% = response to 87 µM carbachol. activation, % at 3 µM. hit rate 0.18% among 220,000. AID 1424;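 active = activation above its plate's cutoff, the mean activation of test wells on that plate plus 3 SD, cut at about 19% in these data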;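 note: 0% = DMSO alone and 100% = 87 µM carbachol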
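System: zebrafish TRPN1-YFP in HEK293 cells / Dosing: 3 µM single point / Timing: dye loading 1 h at 37 °C, then 30 min room temperature / Signal: Fluo-8 calcium fluorescence, excitation 470-495 nm, emission 515-575 nm / Read-out basis: percent activation from peak over basal fluorescence ratio, control-normalized / Control set: high carbachol 87 µM, low DMSO alone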
TAAR1 antag: antagonists of human TAAR1 | Q96RJ0 | CHO RD-HGA16 TAAR1, Fluo-8 calcium fluorescence, antagonist | inhibition, % at 3 µM | hit rate 1.5% among 360,000;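 active = inhibition above a per-plate cutoff, the mean inhibition of test compounds on that plate plus 3 SD, cut at about 49% in these data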;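 note: 0% = DMSO plus EC80 beta-PEA response and 100% = DMSO alone without agonist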
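System: RD-HGA16 CHO cells with stable hTAAR1 and Gα16 | Probe or stimulus: EC80 β-phenethylamine stimulus | Dosing: 3 µM, single point | Times: Dye loading 75 min at 37 °C, then 30 min room temperature | Measured by: Fluo-8 calcium-sensitive fluorescence | Read-out basis: % inhibition of agonist calcium response | Replicates: n of 1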
GPR7 antag conf: human GPR7 antagonism, confirmation assay; GPR7-expressing cells, calcium fluorescence antagonist mode; shares compounds with GPR7 antag; hit rate 52% among 2,400; inhibition, % at 4.4 µM; in the data active = inhibition above about 24%;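 note: stimulated with the GPR7 agonist NPW; 0% = agonist plus vehicle and 100% = vehicle alone without agonist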
MCHR1 antag: antagonizes human MCHR1, a GPR7 antagonist counter-screen. shares compounds with GPR7 antag. MCHR1-expressing cells, fluorescence antagonist assay. inhibition, % at 4.4 µM. hit rate 62% among 2,400; in the data active = inhibition above about 22%;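 note: 0% = vehicle with agonist and 100% = vehicle without agonist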
The depositor's hits bear a star; x = no result shown.

SMILES | LANA-H2B inh | TAAR1 agonist | GPR7 antag | TRPML3 ag | TRPN1 ag | TAAR1 antag | GPR7 antag conf | MCHR1 antag
COc1cccc(C(=O)COc2cccc(NC(=O)c3cccc([N+](=O)[O-])c3)c2)c1 | -3 | 17 | 29* | 0 | 3 | 68* | 29* | 69*
CCc1ccccc1NC(=O)C1CCCN(c2ncnc3onc(-c4ccc(F)cc4)c23)C1 (stereo not given) | 0 | 0 | 29* | x | x | -13 | 16 | 22*
CCOCCCNC(=S)N1C2CCC1CC(NC(=O)Nc1ccc(C(=O)OCC)cc1)C2 (stereo not given) | -8 | 3 | 26* | -1 | 2 | -38 | -7 | 2
CCC(=O)N1CCN(c2ccccc2NC(=O)Cc2ccccc2)CC1 | -4 | -1 | 22* | 0 | -1 | 13 | 15 | 22*
Cc1cccn2c(=O)nc(SCC(=O)NCc3ccc4c(c3)OCO4)nc12 | 1 | 1 | x | x | x | -32 | x | x
CC1CCc2nc3sc4c(c3c(N)c2C1)CCCC4 (stereo not given) | -5 | 3 | 3 | -1 | -2 | -16 | x | x
Cc1nc2cc(NC(=O)c3ccc(S(=O)(=O)N(C)c4ccccc4)cc3)ccc2o1 | 6 | 13 | 45* | x | x | 51* | 63* | 81*
CS(=O)(=O)c1ccc(C(=O)Nc2cc(S(C)(=O)=O)ccc2Cl)cc1 | 1 | 5 | -9 | 0 | 2 | 4 | x | x
Nc1c2ccccc2nc2ccccc12 | 6 | 6 | -15 | 1 | 0 | 1 | x | x
c1ccc(OCCSc2nnnn2-c2ccccc2)cc1 | -5 | 0 | 31* | -1 | -1 | 9 | 10 | 35*
COc1ccccc1C(CNC(=O)c1ccc(C)c(S(=O)(=O)N2CCCCC2)c1)N1CCCC1 (stereo not given) | x | -1 | x | x | x | -11 | x | x
O=P(OC1CCCCC1)(OC1CCCCC1)C(Nc1ccccc1)c1cccnc1 (stereo not given) | -2 | 9 | 32* | -1 | -1 | 48 | 31* | 39*
O=c1cc2c(nn1Cc1ccc(F)cc1)-c1ccccc1CC2 | -2 | 9 | 35* | 0 | -2 | 12 | 1 | 11
CCOC(=O)C1(Cc2ccccc2C)CCCN(C(=O)c2sccc2C)C1 (stereo not given) | 1 | 6 | 43* | x | x | -20 | 15 | 48*
Cn1c(N)c(C(=O)COC(=O)C2(c3ccc(Cl)cc3)CCCC2)c(=O)n(C)c1=O | 2 | 11 | 9 | 1 | 1 | 8 | x | x
CCCCCCOC(=O)C[N+](C)(C)CCOC1CC2CCC1(C)C2(C)C (stereo not given) | -10 | 5 | 32* | 0 | 0 | -2 | 65* | 63*
Cc1cccc(N(C)C(=O)COc2cc(=O)n(C)c3ccccc23)c1 | 4 | 2 | 64* | -1 | 2 | -34 | -2 | 6
N#Cc1nc(COc2ccccc2)oc1N1CCN(Cc2ccccc2)CC1 | 4 | 7 | 26* | -1 | -1 | 7 | 33* | 52*
O=[N+]([O-])c1ccc(OS(=O)(=O)Cc2ccccc2)cc1 | 1 | 3 | -3 | -1 | -2 | 0 | x | x
O=C1NC(=O)C2(CCCc3ccc(N(CCO)CCO)cc32)N1 (stereo not given) | x | 0 | x | x | x | 5 | x | x
O=C(Nc1ccc(-n2nncc2-c2ccco2)cc1)c1cccc(F)c1 | 2 | 4 | 39* | 1 | 0 | 35 | 62* | 49*
Cc1cccc(C)c1NC(=O)CNC(=O)C(C)N(C)CC(=O)Nc1ccc(F)cc1 (stereo not given) | x | 2 | x | x | x | -11 | x | x
O=C(/C=C/c1ccc(F)cc1)N1CCc2ccccc2C1 | 3 | 4 | x | x | x | -9 | x | x
Cc1nc(C(F)(F)F)ccc1C(=O)N1CCC1(C)C(=O)NS(=O)(=O)c1ccc2ccccc2c1 (stereo not given) | x | 5 | x | x | x | -26 | x | x
CCNC(=O)c1cc2c(c(-c3cccc(-c4cccc(C(=O)N(C)C)c4)c3)n1)[C@H](CCO)N(S(=O)C(C)(C)C)C2 (stereo not given in full) | x | 2 | x | x | x | -5 | x | x
SMILES | LANA-H2B inh | TAAR1 agonist | GPR7 antag | TRPML3 ag | TRPN1 ag | TAAR1 antag | GPR7 antag conf | MCHR1 antag
CCCCCc1ccc(OCCCC[n+]2ccc(C)cc2)c(CCCCC)c1 | 8 | 35 | 24* | 0 | -1 | -11 | 70* | 79*
CCc1ccc(CSc2nccn2-c2ccccc2)cc1 | -1 | 25 | 27* | -1 | -3 | 27 | -9 | 40*
CC1(C)OC(=O)N(NCc2ccccc2)C1(C)O (stereo not given) | -5 | -1 | -7 | x | x | -5 | x | x
O=C(N/N=C/c1ccc([N+](=O)[O-])s1)c1ccccc1 | 5 | 1 | -2 | 1 | 1 | 18 | x | x
C[C@@H](NC(=O)[C@@H]1CCCN1C(=O)[C@@H]1CCCN1C(=O)c1cccs1)c1ccccc1 | x | -1 | x | x | x | -2 | x | x
C[C@@H]1CN(C(=O)OC(C)(C)C)CCN1c1ccc(Br)c(C#N)c1 | x | -2 | x | x | x | 34 | x | x
O=C(C(=O)N1CCC(CNS(=O)(=O)c2ccc(C(F)(F)F)cc2)CC1)c1cc2ccccc2o1 | x | 3 | x | x | x | -10 | x | x
Cc1ccc(NC(=O)C2CCN(S(=O)(=O)c3ccc4c(c3)CCCC(=O)N4)CC2)cc1N(C)C | -1 | 0 | 3 | x | x | 17 | x | x
O=C(CC1NCCc2ccccc21)Nc1ccccc1 (stereo not given) | 1 | 10 | -10 | 0 | 1 | 2 | x | x
CN=c1scc(-c2ccc(F)cc2)n1/N=C/c1ccc(O)c(O)c1 | x | 8 | 23* | 0 | 0 | 9 | 33* | 13
CCOc1ccccc1CN1CCC(CO)(CCOc2ccccc2)CC1 | -5 | 2 | 27* | 0 | -1 | 15 | 6 | 4
CCN(CC(=O)Nc1ccc(NC(C)=O)cc1)C(=O)c1oc2ccccc2c1C | -6 | 3 | x | x | x | -9 | x | x
C[C@H](NC(=O)OCc1ccccc1)C(=O)N[C@@H](Cc1c[nH]c2ccccc12)C(=O)O | 2 | 1 | x | x | x | 17 | x | x
O=C(CNS(=O)(=O)c1ccc([N+](=O)[O-])cc1)N/N=C/c1ccc(O)cc1O | -2 | 21 | 41* | x | x | 16 | 64* | 44*
[O-][N+](=Cc1c(Cl)cccc1Cl)CC1(O)CCCCC1 | x | 1 | x | x | x | 1 | x | x
CC(=O)Nc1cccc(C(=O)OCC(=O)N(c2ccccc2)C2CCS(=O)(=O)C2)c1 (stereo not given) | x | 1 | x | x | x | -17 | x | x
Fc1ccccc1NC(=S)NCc1ccc2c(c1)OCO2 | -2 | 2 | 31* | -1 | 0 | -15 | 19 | 7
Nc1nc2c(ncn2[C@@H]2O[C@H](C(=O)NCC3CCCCC3)[C@@H](O)[C@H]2O)c(=O)[nH]1 | x | 2 | x | x | x | -15 | x | x

Screens from PubChem.
